Tm and folding enthalpy data for 37 sequences are collected here from the array DNA melting data of Ke et al. (doi:10.1101/2024.01.08.574731).

Series [1] is described as follows: melting temperature; fluorescence melt of hairpins on a sequencing array, two-state fit, raised by 9.35 °C to match UV melts. The note with it: sodium 0.088 M. The procedure, abridged: (§1)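 Library hairpins on a sequenced MiSeq flow cell carried annealed Cy3 and quencher oligos, and their Cy3 fluorescence was imaged in 50 mM Na-HEPES pH 8.0 with 25 mM NaCl, in 2.5 °C steps up to 60 °C. Signals were normalised to Cy3 before quenching and to control constructs. Melting temperature and folding enthalpy were obtained from bootstrapped two-state fits, combined by inverse-variance weighting across four replicates, and the fitted temperatures were then raised by 9.35 °C to match UV melts.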

A short description of series [2]: folding enthalpy; higher = less favourable; fluorescence melt of hairpins on a sequencing array, two-state fit. Particulars: sodium 0.088 M. The procedure, abridged:
as §1

Consider CGCGGAGCGGTCCGCG ((((((....)))))), for which, in series [1], the Tm came out at 50.5 °C. Moreover, in series [2], the folding enthalpy is -15.8 kcal/mol.
With CGCGGGAAAGCCCGCG ((((((....)))))), the Tm in series [1] is 68.1 °C. The folding enthalpy in series [2] is -37.1 kcal/mol.
Turning to CGCGTCGGAAACGAGGCG (((.(((....))).))), in series [1], the Tm stood at 60.9 °C. Besides, the folding enthalpy in series [2] was -46.5 kcal/mol.
In the same order, the values of CGCTAACGGAAACGTGCG (((..(((....)))))) are 48 °C and -28.9 kcal/mol.
In the same order, the values of CGCTACCGGAAACGGGCG (((..(((....)))))) are 49.4 °C and -22.5 kcal/mol.
For CGCTCACGGAAACGTGCG (((..(((....)))))), the Tm in series [1] is 39.6 °C. Besides, in series [2], the folding enthalpy is -15.6 kcal/mol.
In the same order, the values of CGCTCCGGAAACGGTGCG (((.(((....))).))) are 60.2 °C and -31.3 kcal/mol.
On the same counts, the results for CGCTCGGAAACGAACGCG ((((((....)))..))) are 44.8 °C and -19.4 kcal/mol.
On the same counts, the results for CGCTCGGAAACGATAGCG ((((((....)))..))) are 46.9 °C and -30.9 kcal/mol.
As for CGCTCGGAAACGATGCG ((((((....))).))), the Tm in series [1] stood at 51.8 °C. In series [2], the folding enthalpy is -35.4 kcal/mol.
On the same counts, the results for CGCTCGGAAACGATGGCG ((((((....)))..))) are 45.7 °C and -31.2 kcal/mol.
In the same order, the values of CGCTGGCGGAAACGCGCG (((..(((....)))))) are 52.5 °C and -19.5 kcal/mol.
Regarding CGCTGTCGGAAACGAGCG (((..(((....)))))), in series [1], the Tm is 45.2 °C. The folding enthalpy in series [2] is -25 kcal/mol.
As for CGCTTACGGAAACGTGCG (((..(((....)))))), the Tm in series [1] worked out at 42.7 °C. Further, the folding enthalpy in series [2] is -24.4 kcal/mol.
In the same order, the values of CGGAACGGAAACGTACCG (((.(((....))).))) are 49.7 °C and -43.6 kcal/mol.
On the same counts, the results for CGGACCGGAAACGGACCG (((.(((....))).))) are 58.6 °C and -41.5 kcal/mol.
In the same order, the values of CGGACGGAAACGTAACCG ((((((....)))..))) are 36.1 °C and -28.7 kcal/mol.
Turning to CGGACGGAAACGTACCG ((((((....))).))), the Tm in series [1] was 47.5 °C. The folding enthalpy in series [2] is -24.2 kcal/mol.
As to CGGACGGAAACGTCCCCG ((((((....)))..))), the Tm in series [1] stood at 34.7 °C. In addition, the folding enthalpy in series [2] is -7.24 kcal/mol.
Consider CGGACGGAAACGTGCCCG ((((((....)))..))), for which the Tm in series [1] amounted to 35.9 °C. In addition, the folding enthalpy in series [2] was -14.8 kcal/mol.
In the same order, the values of CGGACGGAAACGTTACCG ((((((....)))..))) are 36.3 °C and -20.6 kcal/mol.
In the same order, the values of CGGAGCGGAAACGCCCCG (((.(((....))).))) are 55.8 °C and -30.8 kcal/mol.
In the same order, the values of CGGATCCGGAAACGGCCG (((..(((....)))))) are 38.3 °C and -20.6 kcal/mol.
Turning to CGGATCGGAAACGAGCCG (((.(((....))).))), in series [1], the Tm was found to be 65.4 °C. In addition, the folding enthalpy in series [2] is -47.4 kcal/mol.
On to CGGATGCGGAAACGCCCG (((..(((....)))))), for which the Tm in series [1] came out at 46.9 °C. Also, the folding enthalpy in series [2] was -23.4 kcal/mol.
In the same order, the values of CGGCCGCGGAAACGCCCG (((..(((....)))))) are 42.2 °C and -20.9 kcal/mol.
For the sequence CGGCCGGAAACGGAGCCG ((((((....)))..))), the Tm in series [1] was 54.6 °C. Also, in series [2], the folding enthalpy was -34.7 kcal/mol.
As for CGGCCGGAAACGGCCCG ((((((....))).))), in series [1], the Tm is 58.5 °C. For the same sequence, the folding enthalpy in series [2] was -7.26 kcal/mol.
In the same order, the values of CGGCCGGAAACGGGCCG ((((((....))).))) are 66.9 °C and -20 kcal/mol.
Consider CGGGACGGAAACGTACCG (((.(((....))).))), for which, in series [1], the Tm amounted to 62.4 °C. The folding enthalpy in series [2] is -42.1 kcal/mol.
On the same counts, the results for CGGGAGCGGAAACGCCCG (((..(((....)))))) are 53.6 °C and -21.4 kcal/mol.
On the same counts, the results for CGGGCGGAAACGCAGCCG ((((((....)))..))) are 50.2 °C and -19.5 kcal/mol.
On the same counts, the results for CGGGCGGAAACGCCGCCG ((((((....)))..))) are 47.8 °C and -10.2 kcal/mol.
As to CGGGCGGAAACGCTGCCG ((((((....)))..))), the Tm in series [1] was 45.8 °C. The folding enthalpy in series [2] is -16.8 kcal/mol.
For CGGGCGGAAACGCTTCCG ((((((....)))..))), the Tm in series [1] came to 41 °C. In addition, the folding enthalpy in series [2] is -17.9 kcal/mol.
Consider CGGGGGAAACCCCG (((((....))))), for which the Tm in series [1] turned out to be 68.5 °C. Besides, the folding enthalpy in series [2] is -21.8 kcal/mol.
Take CGGGTCGGAAACGACCG (((.(((....)))))): in series [1], the Tm stood at 61.7 °C. The folding enthalpy in series [2] was -11.4 kcal/mol.
